In brackets after ≈: the same amount, converted by molar mass. Activity calls are given as the source filed them. No cut-off for these calls is given here.
How the values were obtained:
[1] = molecular target: T1, Enoyl-acyl carrier reductase (Toxoplasma gondii, UniProt Q6UCJ9); assay: Inhibition of Toxoplasma gondii enoyl reductase
T1 sequence (Q6UCJ9 whole entry): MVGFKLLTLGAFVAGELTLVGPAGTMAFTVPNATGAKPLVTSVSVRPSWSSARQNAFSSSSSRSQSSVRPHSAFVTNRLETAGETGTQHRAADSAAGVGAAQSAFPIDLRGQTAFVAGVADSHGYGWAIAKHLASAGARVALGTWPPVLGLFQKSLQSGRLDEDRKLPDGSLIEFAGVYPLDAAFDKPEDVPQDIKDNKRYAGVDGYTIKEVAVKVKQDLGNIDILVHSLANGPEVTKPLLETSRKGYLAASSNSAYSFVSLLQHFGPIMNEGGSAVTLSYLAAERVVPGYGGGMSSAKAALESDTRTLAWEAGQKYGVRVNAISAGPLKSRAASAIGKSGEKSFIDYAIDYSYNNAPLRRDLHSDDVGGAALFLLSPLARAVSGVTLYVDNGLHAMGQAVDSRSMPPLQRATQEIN
How it was run: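 Recombinant TgENR (20 nM) was assayed in 100 mM Na/K phosphate pH 7.5, 150 mM NaCl and 100 μM NADH. Compounds were added in DMSO (2% final), and reactions were started at 25°C with 100 μM crotonyl-CoA. NADH consumption was followed at 340 nm.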

Toxoplasma gondii [2] = assay: Antiparasitic activity against Toxoplasma gondii infected in HFF after 24 hrs by [3H]uracil incorporation assay; assay type: functional
How it was run: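 Human foreskin fibroblasts were infected with T. gondii tachyzoites and given 1 h to invade before inhibitors were added. Cultures ran 3 days, then 3H-uracil was added for a further day. Parasite growth was read as uracil incorporation by liquid scintillation counting. MIC50 and MIC90 are the concentrations giving 50% and 90% growth inhibition. There were 6 replicate samples per group.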

HFF [3] = assay: Toxicity to HFF at highest concentration; assay type: cell-based; conditions: human
How it was run: (§1)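 Host-cell toxicity was tested on non-confluent fibroblast monolayers by 3H-thymidine incorporation, alongside visual inspection of monolayer integrity. Testing ran simultaneously with the parasite inhibition assay, and the highest concentration tested was scored.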

HFF [4] = assay: Toxicity to HFF; assay type: cell-based; conditions: human; how it was run: as §1
[5] = Metabolic stability in human liver microsome assessed as compound remaining after 60 mins; assay type: ADME; conditions: liver microsomes, read-out: INH
How it was run: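 Compounds were incubated with pooled human liver microsomes for 60 minutes, and the percentage of parent compound remaining was measured.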

Toxoplasma gondii [6] = assay: Antiparasitic activity against Toxoplasma gondii RH infected in ip dosed CD1 mouse; assay type: functional, organism-based
How it was run: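 CD1 mice were infected intraperitoneally with 2000 RH (Type 1) parasites, a lethal inoculum. Inhibitors were given intraperitoneally at 10mg/kg. Read-outs were peritoneal parasite burden by microscopy at day 5 and survival up to day 5 post-infection. There were 6 mice per group.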

CYP2C9 = CYP2C9 (Homo sapiens, UniProt P11712); assay: Inhibition of CYP2C9 at 10 uM; assay type: ADME
How it was run: (§2)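 Inhibition was measured against recombinant CYP450 isozymes 2C9, 2D6 and 3A4, each with compound at 10μM, and reported as percent inhibition.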

CYP2D6 = CYP2D6 (Homo sapiens, UniProt P10635); assay: Inhibition of CYP2D6 at 10 uM; assay type: ADME; how it was run: as §2
CYP3A4 = CYP3A4 (Homo sapiens, UniProt P08684); assay: Inhibition of CYP3A4 at 10 uM; assay type: ADME; how it was run: as §2
Chain of CYP3A4 (P08684 whole entry): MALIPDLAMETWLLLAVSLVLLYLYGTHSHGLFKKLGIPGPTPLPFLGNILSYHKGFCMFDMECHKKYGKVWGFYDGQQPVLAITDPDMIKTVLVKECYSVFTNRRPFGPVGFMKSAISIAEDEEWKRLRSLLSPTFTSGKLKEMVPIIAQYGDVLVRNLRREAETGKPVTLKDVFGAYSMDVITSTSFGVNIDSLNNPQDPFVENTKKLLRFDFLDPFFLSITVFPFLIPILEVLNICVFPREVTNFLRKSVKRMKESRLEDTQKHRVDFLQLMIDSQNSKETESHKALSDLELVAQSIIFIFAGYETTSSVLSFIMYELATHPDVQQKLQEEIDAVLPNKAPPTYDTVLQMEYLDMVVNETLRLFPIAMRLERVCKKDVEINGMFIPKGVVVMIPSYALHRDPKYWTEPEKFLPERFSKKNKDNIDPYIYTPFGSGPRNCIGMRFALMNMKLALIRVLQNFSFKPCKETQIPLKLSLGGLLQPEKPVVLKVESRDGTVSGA

Chain of CYP2D6 (P10635 whole entry): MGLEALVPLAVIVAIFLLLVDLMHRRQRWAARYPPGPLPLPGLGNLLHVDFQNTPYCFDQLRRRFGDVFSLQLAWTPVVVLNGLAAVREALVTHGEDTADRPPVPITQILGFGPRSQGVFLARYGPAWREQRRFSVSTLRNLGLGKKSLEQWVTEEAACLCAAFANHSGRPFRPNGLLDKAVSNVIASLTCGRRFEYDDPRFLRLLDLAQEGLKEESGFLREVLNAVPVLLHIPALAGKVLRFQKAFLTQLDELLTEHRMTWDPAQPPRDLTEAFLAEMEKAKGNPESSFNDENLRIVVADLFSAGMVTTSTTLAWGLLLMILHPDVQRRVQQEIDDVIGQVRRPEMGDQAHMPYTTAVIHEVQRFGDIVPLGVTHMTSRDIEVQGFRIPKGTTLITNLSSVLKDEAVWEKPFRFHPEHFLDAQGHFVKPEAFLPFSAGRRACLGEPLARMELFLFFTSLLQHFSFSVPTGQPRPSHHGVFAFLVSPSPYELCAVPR
Chain of CYP2C9 (P11712 whole entry): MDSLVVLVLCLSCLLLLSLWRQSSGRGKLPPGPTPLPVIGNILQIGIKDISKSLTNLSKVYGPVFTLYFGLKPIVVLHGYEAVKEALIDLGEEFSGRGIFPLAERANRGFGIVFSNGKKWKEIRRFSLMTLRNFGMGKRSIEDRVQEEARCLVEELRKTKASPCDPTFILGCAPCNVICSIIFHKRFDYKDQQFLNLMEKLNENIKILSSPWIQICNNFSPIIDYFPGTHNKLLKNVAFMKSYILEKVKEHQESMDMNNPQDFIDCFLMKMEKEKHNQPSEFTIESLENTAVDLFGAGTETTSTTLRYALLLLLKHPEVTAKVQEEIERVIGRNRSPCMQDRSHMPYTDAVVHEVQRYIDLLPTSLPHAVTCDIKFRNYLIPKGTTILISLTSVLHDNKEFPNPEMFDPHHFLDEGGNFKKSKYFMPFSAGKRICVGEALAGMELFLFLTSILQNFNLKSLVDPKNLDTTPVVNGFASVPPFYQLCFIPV

Row | SMILES | IC50 [1] [nM] | MIC50 (Toxoplasma gondii [2]) [µM] | MIC90 (Toxoplasma gondii [2]) [µM] | Activity (HFF [3]) | Activity (HFF [4]) [µM] | remaining at 1 h [5] [%] | Activity (Toxoplasma gondii [6]) | inhibition at 10 µM (CYP2C9) [%] | inhibition at 10 µM (CYP2D6) [%] | inhibition at 10 µM (CYP3A4) [%]
1 | O=[N+]([O-])c1ccccc1Oc1ccc(Cl)cc1O | 290 | 14 (≈ 3.72 µg/mL) | 23 (≈ 6.11 µg/mL) | Non-toxic |  |  |  |  |  | 
2 | Nc1cc(Cl)ccc1Oc1ccccc1 | > 20000 | 6 (≈ 1.32 µg/mL) | > 6 | Non-toxic |  |  |  |  |  | 
3 | CC(=O)Nc1ccc(Oc2ccc(Cl)cc2O)cc1 |  | > 24 | > 24 |  |  |  |  |  |  | 
4 | CC(=O)Nc1ccc(Oc2ccc(Cl)cc2O)cn1 |  | > 24 | > 24 |  |  |  |  |  |  | 
5 | CCCc1cc(O)c(Oc2ccc(C(=O)O)cc2Cl)c(O)c1 |  | > 24 | > 24 | Non-toxic |  |  |  |  |  | 
6 | Oc1ccc(Oc2ccc(O)cc2O)cc1 |  | > 6 | > 6 | Non-toxic | 6 |  |  |  |  | 
7 | CCCc1cc(O)c(Oc2ccc(C(N)=O)cc2)c(O)c1 | 280 | 20 (≈ 5.75 µg/mL) | > 24 | Non-toxic |  |  |  |  |  | 
8 | O=C(c1ccc([N+](=O)[O-])cc1)n1c(=O)[nH]c2ccccc21 |  | > 24 | > 24 |  |  |  |  |  |  | 
9 | Oc1cc(Cl)ccc1Oc1ccc(Cl)cc1Cl [TRICLOSAN] |  | 5 (≈ 1.45 µg/mL) | > 6 |  | > 6 |  |  |  |  | 
10 | COc1ccc(COc2ccn(Cc3ccccc3Cl)c(=O)c2)cc1 | > 20000 | 17 (≈ 6.05 µg/mL) | 23 (≈ 8.18 µg/mL) | Non-toxic |  |  |  |  |  | 
11 | O=[N+]([O-])c1ccc(Oc2ccc(Cl)cc2O)c(Cl)c1 |  | 4 (≈ 1.2 µg/mL) | 6 (≈ 1.8 µg/mL) | Non-toxic | 4 | 51.2 | Active | > 85 | < 22 | < 22
12 | COc1ccc(NC(=O)COc2ccc([N+](=O)[O-])cc2)cc1 |  | 23 (≈ 6.95 µg/mL) | > 24 |  |  |  |  |  |  | 
13 | CC(=O)Nc1ccc(/C=C/C(=O)N(C)Cc2cc3ccccc3n2C)cn1 |  | > 6 | > 6 | Non-toxic | > 6 |  |  |  |  | 
14 | COc1ccc(NC(=O)/C=C/c2ccc(N)nc2)cc1 |  | > 6 | > 6 | Non-toxic | > 6 |  |  |  |  | 
15 | CC(C)(C)C(=O)Oc1cc(Cl)ccc1Oc1ccc(Cl)cc1Cl | 3000 | 4 (≈ 1.49 µg/mL) | 6 (≈ 2.24 µg/mL) | Non-toxic | > 6 |  |  |  |  | 
16 | CN(Cc1cc2ccccc2n1C)C(=O)/C=C/c1ccc(N)nc1 |  | > 6 | > 6 | Non-toxic | > 6 |  |  |  |  | 
17 | O=c1[nH]c2ccccc2n1Cc1ccc([N+](=O)[O-])cc1 |  | 20 (≈ 5.39 µg/mL) | > 24 |  |  |  |  |  |  | 
18 | CCCc1ccc(Oc2ccc([N+](=O)[O-])cc2Cl)c(O)c1 | < 20 | 4 (≈ 1.23 µg/mL) | 6 (≈ 1.85 µg/mL) | Non-toxic | 1.5 |  |  |  |  | 
19 | CCCc1ccc(Oc2cccc(CCO)c2)c(O)c1 |  | > 6 | > 6 | Non-toxic | > 6 |  |  |  |  | 
20 | O=[N+]([O-])c1ccc(Oc2ccc(Cl)cc2O)cc1 | 45 | 17 (≈ 4.52 µg/mL) | 23 (≈ 6.11 µg/mL) | Non-toxic |  |  |  |  |  | 
21 | CCOC(=O)C(C)OC(=O)c1cc(Oc2ccc(C(F)(F)F)cc2Cl)ccc1[N+](=O)[O-] (stereo not given) [LACTOFEN] |  | 16 (≈ 7.39 µg/mL) | 23 (≈ 10.6 µg/mL) | Non-toxic |  |  |  |  |  | 
22 | O=c1cc(OCCCn2c3ccccc3c3ccccc32)ccn1Cc1ccccc1Cl | > 2000 | 2 (≈ 0.886 µg/mL) | 14 (≈ 6.2 µg/mL) | Non-toxic |  |  |  |  |  | 
23 | Oc1cc(Cl)ccc1Oc1ccc(-c2ccccc2)cc1 |  | 6 (≈ 1.78 µg/mL) | 20 (≈ 5.94 µg/mL) | Non-toxic |  |  |  |  |  | 
24 | O=C(O)c1ccc(Cn2ccc(OCc3ccccc3)cc2=O)c(Cl)c1 |  | > 24 | > 24 |  |  |  |  |  |  | 
25 | CCCc1ccc(Oc2cccc([N+](=O)[O-])c2)c(O)c1 |  | > 6 | > 6 | Non-toxic | 6 |  |  |  |  | 
26 | Oc1cc(Cl)ccc1Oc1cnccn1 |  | > 6 | > 6 | Non-toxic | > 6 |  |  |  |  | 
